Compound activity (PubChem BioAssay)
DYRK1A inh: inhibitors of rat Dyrk1A kinase; Q63470; ADP-Glo luminescence, NFATc1 peptide; inhibition, % at 12.5 µM; hit rate 0.43% among 310,000; in the data active = inhibition above about 50%;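 also: plate controls were vehicle with enzyme for no effect and no enzyme for full effect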
CAL PDZ FP-1: inhibitors of human CAL PDZ peptide binding. Q9HD26. purified CAL PDZ, TMR-peptide fluorescence polarization, 1 h. inhibition, % at 20 µM. hit rate 0.02% among 330,000. AID 504414;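 active = highest replicate inhibition of at least 40%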;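 also: plate controls were DMSO neutral control wells for no effect and unlabeled competitor peptide control wells for full effect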
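Control set: unlabelled peptide and DMSO controls / Material: purified CerCALP PDZ construct / Timing: 1 h incubation at room temperature before polarization reading / Doses: 20 µM, one dose / Detection: fluorescence polarization (mP)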
Rtt109 HAT inh: blocks Candida albicans Rtt109/Vps75 acetyltransferase activity; Q5AAJ8; purified Rtt109/Vps75, ThioGlo CoA-SH fluorescence, 4 h; inhibition, % at 34.9 µM; hit rate 0.16% among 330,000; AID 540336;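 active = inhibition of at least 50% in every replicate; inconclusive = best replicate reaches 50% inhibition but some replicates fall short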
Target sequence (Q5AAJ8 whole entry, looked up): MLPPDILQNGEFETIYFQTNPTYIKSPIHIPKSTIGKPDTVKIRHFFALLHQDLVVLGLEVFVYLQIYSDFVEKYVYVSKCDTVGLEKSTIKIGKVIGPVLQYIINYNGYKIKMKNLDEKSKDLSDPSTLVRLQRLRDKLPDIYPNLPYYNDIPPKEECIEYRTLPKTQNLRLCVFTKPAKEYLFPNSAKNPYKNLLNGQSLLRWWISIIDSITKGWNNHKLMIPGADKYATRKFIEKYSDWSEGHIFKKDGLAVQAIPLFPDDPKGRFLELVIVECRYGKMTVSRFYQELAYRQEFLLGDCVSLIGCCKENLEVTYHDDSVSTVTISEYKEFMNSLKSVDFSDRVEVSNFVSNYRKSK
ALR H2O2 inh: human ALR oxidase inhibition via reduced H2O2; purified ALR, DTT oxidation, H2O2 HRP-luminol luminescence; inhibition, % (concentration not given with the values); hit rate 3.8% among 290,000;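 active = mean replicate inhibition above about 79%, with every replicate also reaching it, limit read from the data; inconclusive = only one of the two criteria met; inactive = mean below limit and not every replicate reaching it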
Target sequence (P55789 whole entry, looked up): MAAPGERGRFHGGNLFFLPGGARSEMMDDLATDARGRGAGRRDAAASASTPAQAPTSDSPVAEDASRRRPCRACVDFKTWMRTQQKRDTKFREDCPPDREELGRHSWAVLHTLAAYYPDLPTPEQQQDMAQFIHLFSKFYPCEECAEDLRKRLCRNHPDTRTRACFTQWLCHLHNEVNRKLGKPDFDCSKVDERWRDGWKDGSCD
CAL PDZ FP-2: blocks peptide binding to the human CAL PDZ domain; purified CAL PDZ, TMR-peptide fluorescence polarization, 1 h; hit rate 0.92% among 300,000; Q9HD26; inhibition, % at 24.9 µM; AID 602252;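 active = mean inhibition of at least 30% with at least half of replicates also reaching 30%; inconclusive = no clear call, values can overlap the other calls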;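 also: 0% = DMSO neutral control and 100% = excess unlabeled competitor peptide PRC23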
Active calls of the source: *; u = inconclusive; x = no result shown. Shown are actives, neighbours in structure and some others; about 4.3% of the full set was active somewhere.

SMILES	DYRK1A inh	CAL PDZ FP-1	Rtt109 HAT inh	ALR H2O2 inh	CAL PDZ FP-2
C=CCN(c1ccccc1)S(=O)(=O)c1cccc(C(=O)Nc2ncccc2O)c1	-1	-1	3	6	1
Cc1nn(-c2ccccc2)c(=S)c2ccccc12	1	-1	x	0	0
Cc1ccc(CN2CCN(C(=O)CC(C)C)CC2)cc1	x	-1	-1	1	-2
C/C(=N\NC(N)=O)C1CC(Cc2ccccc2)C(=O)O1 (centres undefined)	-2	0	-1	-23	-4
COc1cccc(CC(NC(C)=O)C(=O)NC2CCN(C(=O)C3CCCCC3)CC2)c1OC (centres undefined)	-1	-3	-7	x	-2
Cc1cccn2c(=O)nc(SCC(=O)N3CCN(c4ccccc4)CC3)nc12	-1	0	-1	86*	-7
CCN(Cc1ccc(N(C)C)cc1)C(C)C(=O)Nc1ccc(S(=O)(=O)N2CCCC2)cc1 (centres undefined)	-1	-1	-2	36	60*
CC(=O)Nc1ccc(-c2csc(Nc3ccccn3)n2)cc1	-4	1	2	6	-4
O=C(C1CCOCC1)N1CCCC(N2CCN(c3cccc(C(F)(F)F)c3)CC2)C1 (centres undefined)	-3	-1	52*	-2	-3
O=C(CSCc1ccccc1)N1CCN(C(=O)c2ccco2)CC1	-2	-2	x	1	0
COc1ccc2nc(NC(=O)CN3C(=O)NC4(CCCCC4)C3=O)sc2c1	23	-2	52*	-8	-2
CCn1c(-c2cc3ccccc3cc2O)n[nH]c1=S	0	-1	-10	99*	-1
Cc1ccccc1-n1c(=S)[nH]c2nc3c(cc2c1=O)COC(C)(C)C3	12	-1	1	x	x
O=C(Nc1ccc(Cl)cc1)OCc1cc(-c2ccccc2Cl)on1	-3	-1	-9	2	-1
O=C(CSc1nc2[nH]c(=O)cc(O)c2s1)Nc1cccc(Br)c1	-1	-1	-3	99*	-6
CCOc1cc(/C=C/c2ccc3cccc([N+](=O)[O-])c3n2)ccc1O	6	-1	4	94*	-7
CN(CC(=O)Nc1ccc(S(=O)(=O)N2CCCC2)cc1)CC(=O)Nc1ccc(F)c(F)c1F	x	0	7	-6	-4
O=C(Nc1n[nH]c(=S)s1)c1ccc2ccccc2c1	9	1	24	98*	-2
COc1ccc(C(=O)NC(=S)Nc2ccc3oc(=O)ccc3c2)cc1	x	-2	x	-4	-2
CCN(CC)c1ccc(/C=N/N2CCOCC2)c(O)c1	0	0	0	u	-2
CCOC(=O)C1CCN(C(=O)c2ccc3c(Cl)c4c(nc3c2)CCCC4)CC1	-2	-3	-6	95*	-2
Cc1ccc(CN2C(=O)CCC2C(=O)N2CCN(c3ccc(F)cc3)CC2)cc1 (centres undefined)	11	x	-4	91*	-2
Cc1ccnc(NC(=O)COc2ccc3c(c2)CCC3)c1	4	-1	-2	-7	-10
NC(=O)c1ccc(N2CCN(c3ccc(O)cc3)CC2)c([N+](=O)[O-])c1	0	-1	13	99*	-3
O=C(CSc1nc(=O)n(CCN2CCOCC2)c2c1CCC2)Nc1ccc(OC(F)(F)F)cc1	17	-3	-13	97*	-8
SMILES	DYRK1A inh	CAL PDZ FP-1	Rtt109 HAT inh	ALR H2O2 inh	CAL PDZ FP-2
O=C1C=C(c2ccc3c(c2)OCO3)C[C@@H](c2ccc(F)cc2)C1	19	0	11	-3	1
Oc1ccc(C23CC4CC(CC(C4)C2)C3)cc1O	5	-1	13	99*	-5
O=C(Cc1csc(N2CCOCC2)n1)N/N=C/c1ccc(Cl)cc1Cl	6	-3	x	-3	0
Cc1cccc(Nc2nc3ccccc3s2)c1C	3	0	1	-7	2
Cc1ccccc1C(=O)Nc1ccccc1N1CCCCC1	0	-3	-4	-12	-1
O=C1c2ccccc2CSc2c(O)cccc21	x	x	x	80*	x
CCN(CC)c1ccc(NC(=O)CN2CCN(c3ccccc3F)CC2)cc1	3	-1	-4	99*	x
COc1cc(/C=N/NC(=O)c2cccc(S(=O)(=O)N3CCCC3)c2)ccc1O	-7	-3	5	99*	4
CC(C)[C@H](N)c1nnc(SCc2ccc(Cl)cc2)o1	6	-1	-5	-1	x
C=CCOc1ccccc1C(=O)/C=C1/C(=O)Nc2ccccc21	1	x	4	x	70*
CC1CC(C)CN(C(=O)c2ccc3c(c2)N(Cc2ccccc2)CCS3)C1 (centres undefined)	5	1	22	x	x
Cc1nc2c(C(=O)NCCc3ccccc3Cl)c[nH]n2c(=O)c1Cl	17	-2	x	99*	-2
Cc1cccc(Nc2nnc(SCC(=O)Nc3ccccc3[N+](=O)[O-])s2)c1	1	0	-2	3	0
CCNC(=O)/C(C#N)=C/c1c(N2CCN(C)CC2)nc2c(C)cccn2c1=O	-7	-1	2	0	43*
c1ccc(CNc2ccc(N3CCOCC3)cc2)cc1	12	-1	2	99*	-2
COc1ccc(C(C)(C)C)cc1NC(=O)COC(=O)CN1C(=O)NC2(CCCCC2C)C1=O (centres undefined)	-3	0	6	-8	52*
CCC1(C(=O)O)NC(c2cc(OC)ccc2O)C2C(=O)N(Cc3ccccc3)C(=O)C21 (centres undefined)	-12	-1	-14	87*	x
COc1cccc(/C=C2\SC(N3CCC(C)CC3)=NC2=O)c1OC	-3	0	-3	-3	-4
Cc1ccc(Nc2cc(C)c3c(O)cccc3n2)cc1C	39	1	17	35	2
Nc1ccccc1Nc1nc2ccccc2[nH]1	-3	1	-2	99*	0
CCn1c(=O)cc(SCC(=O)NCCCN2CCN(c3ccc(F)cc3)CC2)c2ccccc21	5	-3	9	96*	x
Cn1c(=O)[nH]c(=O)c2c1nc([N+](=O)[O-])n2Cc1ccccc1	4	-1	-2	-30	0
CN(C)CC/C=C1/c2ccccc2Sc2ccc(Cl)cc21	11	-4	9	-4	-3
O=C(C1CCC(Cn2c(=S)[nH]c3ccccc3c2=O)CC1)N1CCOCC1 (centres undefined)	1	-2	-15	83*	-2
O=C(NC(=S)Nc1ccc(N2CCCC2)cc1)c1ccccc1[N+](=O)[O-]	8	2	-5	-2	-4
O=C(Cn1cc(COc2ccc3ccc(=O)oc3c2)nn1)c1ccc(O)cc1	7	-1	6	x	30*
CCn1c(Cc2ccccc2)n[nH]c1=S	3	1	2	29	-3
COCCCNC(=S)N(CCCO)Cc1cc2cc3c(cc2[nH]c1=O)OCCO3	-2	0	2	-1	42*
Nc1c(N(CCC2=CCCCC2)C(=O)COc2ccc([N+](=O)[O-])cc2)c(=O)[nH]c(=O)n1Cc1ccccc1	1	-1	1	x	56*
O=C(CNc1ccccc1)c1ccc([N+](=O)[O-])cc1	-3	0	0	-10	-3
